Activity calls are given as the source filed them. No cut-off for these calls is given here.
What was measured:
Trametes versicolor [1] = experiment: Inhibition of Trametes versicolor laccase
Trametes versicolor [2] = system: Trametes versicolor;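 for Km: kinetic parameters for Trametes versicolor laccase, determined from a spectrophotometric readout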;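 for kcat/Km: measured with the laccase enzyme of Trametes versicolor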
Trametes versicolor [3] = system: Trametes versicolor; remark: listed apart in the source;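 for Km: kinetic parameters for Trametes versicolor laccase, determined from a spectrophotometric readout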;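 for kcat/Km: measured with the laccase enzyme of Trametes versicolor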
Anopheles gambiae [4] = experiment: Antilarval activity against third-instar larvae of Anopheles gambiae assessed as mortality at 1000 ug/L after 72 hrs; format: functional
Outline: (§1)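 Third-instar larvae came from a laboratory An. gambiae colony originally from MR4. Groups of 12–15 larvae were held at 25°C in distilled water with larval food. Compound was added from an acetone or water stock to final 50 or 1000 μg/L, with a solvent-only control. Treatments and controls were run four times, and mortality was scored at 72 h.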

Anopheles gambiae [5] = experiment: Antilarval activity against third-instar larvae of Anopheles gambiae assessed as mortality at 50 ug/L after 72 hrs; format: functional; outline: as §1
Anopheles gambiae [6] = experiment: Antilarval activity against third-instar larvae of Anopheles gambiae assessed as effect on cuticle development by microscopic analysis relative to control; format: functional
Culex pipiens molestus = experiment: Antilarval activity against third-instar larvae of Culex molestus assessed as mortality at 100 ug/L after 72 hrs; format: functional

Row | SMILES | inhibition (Trametes versicolor [1]) | kcat/Km (Trametes versicolor [2]) | Km (Trametes versicolor [3]) | kcat (Trametes versicolor [3]) | Activity (Anopheles gambiae [4]) | Activity (Anopheles gambiae [5]) | Activity (Anopheles gambiae [6]) | Activity (Culex pipiens molestus)
1 | COc1cc(O)c(O)c(Cl)c1Br | inactive | 2.24e+06 M⁻¹ s⁻¹ | 40 µM | 89.7 s⁻¹ | – | – | – | –
2 | CC(C)(C)c1cc(C(C)(C)CNCc2ccccc2)cc(C(C)(C)C)c1O.O=C(O)C(F)(F)F | – | – | – | – | 7.7% | 3.71% | – | –
3 | COc1cc(O)c(Br)c(Cl)c1O | inactive | 262000 M⁻¹ s⁻¹ | 70 µM | 18.3 s⁻¹ | – | – | – | –
4 | CC(C)(C)c1cc(C(C)(C)/C=N/O)cc(C(C)(C)C)c1O | – | – | – | – | 93.1% | 5.41% | – | –
5 | CC(C)=CCc1cc(C(C)(C)C)cc(C(C)(C)C)c1O | – | – | – | – | 98.3% | 98.1% | Active | 60%
6 | CC(C)(C)c1cc(C(C)(C)CO)cc(C(C)(C)C)c1O | – | – | – | – | 46.7% | 0% | – | –
7 | Cc1ccc(O)c(N)c1 | inactive | 1.19e+06 M⁻¹ s⁻¹ | 110 µM | 131 s⁻¹ | – | – | – | –
8 | Oc1ccc(O)cc1 [HYDROQUINONE] | – | 594 M⁻¹ s⁻¹ | 20 µM | 119 s⁻¹ | 5.38% | 1.25% | – | –
9 | CC(C)(C)c1cc(C(C)(C)C=O)cc(C(C)(C)C)c1O | – | – | – | – | 65% | 0% | – | –
10 | Nc1cc(CO)ccc1O | inactive | 788000 M⁻¹ s⁻¹ | 80 µM | 63 s⁻¹ | – | – | – | –
11 | CC(C)(C)c1cc(C(C)(C)C(=O)[O-])cc(C(C)(C)C)c1O.[Na+] | – | – | – | – | 12.3% | 5.5% | – | –
12 | CC(C)(C)c1cc(C(C)(C)c2ccccc2)cc(C(C)(C)C)c1O | – | – | – | – | 100% | 93.3% | – | –
13 | CC1(C)CCc2cc(C(C)(C)C)cc(C(C)(C)C)c2O1 | – | – | – | – | 91.7% | 5.77% | – | –
14 | Nc1cc(C(=O)O)ccc1O | inactive | 698000 M⁻¹ s⁻¹ | 70 µM | 48.8 s⁻¹ | – | – | – | –
15 | Nc1ccccc1O | – | 197000 M⁻¹ s⁻¹ | 190 µM | 37.5 s⁻¹ | – | – | – | –
16 | Oc1ccccc1O | – | 55800 M⁻¹ s⁻¹ | 600 µM | 33.5 s⁻¹ | – | – | – | –
17 | COC1=CC(=O)C(N[C@@H](C)C(=O)OCc2ccccc2)=C(Cl)C1=O | – | – | – | – | 6.66% | 5% | – | –
18 | CC(C)(Br)C(=O)c1cc(C(C)(C)C)c(O)c(C(C)(C)C)c1 | – | – | – | – | 60% | 0% | – | –
19 | COc1cc(C=O)cc(Cl)c1O | inactive | 47800 M⁻¹ s⁻¹ | 2200 µM | 105 s⁻¹ | – | – | – | –
20 | Oc1cc(O)c(Br)c(Cl)c1O | inactive | 2.89e+06 M⁻¹ s⁻¹ | 50 µM | 145 s⁻¹ | 11.4% | 0% | – | –
21 | COc1c(O)cc(O)c(Br)c1Cl | inactive | 1.37e+06 M⁻¹ s⁻¹ | 70 µM | 96 s⁻¹ | – | – | – | –
22 | Nc1ccc(C(=O)O)cc1O | inactive | 250000 M⁻¹ s⁻¹ | 170 µM | 42.5 s⁻¹ | – | – | – | –
23 | Nc1ccccc1N | – | 40300 M⁻¹ s⁻¹ | 430 µM | 17.3 s⁻¹ | – | – | – | –
24 | O=Cc1cc(O)c(O)c(Cl)c1 | inactive | 792000 M⁻¹ s⁻¹ | 40 µM | 31.7 s⁻¹ | – | – | – | –
